The values below come from ChEMBL document CHEMBL1764951, “Synthesis of a new 4-aza-2,3-didehydropodophyllotoxin analogues as potent cytotoxic and antimitotic agents” (2011).

Where a name gives a salt, the structure may show the parent alone. Calls of active or inactive are those of the source. The calls are words filed in the database; no cut-off is given here.

The subject of assay [1] is A549. The assay is described as follows: Cell cycle arrest in human A549 cells assessed as accumulation at G1 phase at 10 uM after 48 hrs using propidium iodide staining by flow cytometry (reference value: 71.6%). The format is functional.
Assay [2] has as its system A2780. The assay can be described thus: Cytotoxicity against human A2780 cells after 48 hrs by sulforhodamine B based ELISA. Type of assay: functional. As to conditions: A2780, 48 h. Put shortly:
(§1)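 Lines were grown in DMEM with 10% FBS and 2 mM L-glutamine, plated at densities set by doubling time, and held 24 h at 37 °C, 5% CO2. Drugs were tested at 0.1, 1, 10 and 100 µM in triplicate wells for 48 h. Cells were fixed with cold TCA (10% final) for 60 min at 4 °C, stained 20 min with 0.4% SRB in 1% acetic acid, and eluted with 10 mM Tris base. A540 was read with a 690 nm reference. GI50 came from [(Ti−Tz)/(C−Tz)]×100 = 50; runs were repeated three times.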

In assay [3] the test system is A549. The assay can be described thus: Induction of apoptosis in human A549 cells assessed as activation of caspase 3 at 5 uM after 48 hrs by fluorimetric assay relative to control. The format is functional. An outline of the steps:
(§2)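 A-549 cells in 6-well plates at 60–80% confluence were given compound at 5 µM, with podophyllotoxin at 1 µM as the positive control. The methods give 24 h incubation; the legend gives 48 h. Cells were scraped, lysed by syringe in lysis buffer on ice 10–20 min, and spun at 13,200 rpm for 20 min at 4 °C. The supernatant was assayed fluorimetrically with an AMC-conjugated caspase-3 substrate. Values are the mean ± SD of two experiments, each in triplicate.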

Assay [4] relates to A549. The assay is described as follows: Cell cycle arrest in human A549 cells assessed as accumulation at S phase at 10 uM after 48 hrs using propidium iodide staining by flow cytometry (reference value: 5.2%). Type of assay: functional.
Assay [5] concerns the target T1, Tubulin (Homo sapiens) (UniProt P68371+Q9H4B7+P0DPH7+P68366+Q13509+Q71U36+P04350+Q3ZCM7+P07437+P68363+Q9BQE3+Q6PEY2+Q13885+Q9BVA1+Q9BUF5). The assay can be described thus: Inhibition of tubulin polymerization in human A549 cells assessed as disrupted microtubule organization at 1 uM after 48 hrs by immunohistochemistry. The format is cell-based. Put shortly:
(§3)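 A-549 cells on glass coverslips were treated 48 h with compound at 5 µM or podophyllotoxin at 1 µM. They were fixed in 3% paraformaldehyde/0.02% glutaraldehyde in PBS, permeabilized in −20 °C methanol, and blocked 1 h in 1% BSA. Staining used a mouse monoclonal anti-tubulin antibody and an FITC-conjugated secondary. Microtubule network integrity was assessed by confocal microscopy.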

The subject of assay [6] is A549. The assay is described as follows: Cytotoxicity against human A549 cells after 48 hrs by sulforhodamine B based ELISA. The format is functional. As to conditions: A549, 48 h. Put shortly:
as §1

Assay [7] concerns A549. The assay can be described thus: Cell cycle arrest in human A549 cells assessed as accumulation at G2/M phase at 10 uM after 48 hrs using propidium iodide staining by flow cytometry (reference value: 23.1%). The format is functional.
Assay [8] in a line: Inhibition of tubulin polymerization at 3 uM after 1 hr fluorescence analysis relative to control. Put shortly:
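The cell-free fluorescence kit assay used PEM buffer, 1 mM GTP and compound at 3 µM final. Polymerization was followed as reporter incorporation into microtubules, read at 460 nm emission for 1 h at 37 °C, with podophyllotoxin as the positive control. Percent inhibition was expressed relative to the untreated control.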

In assay [9] the test system is COLO 205. The assay is described as follows: Cytotoxicity against human COLO205 cells after 48 hrs by sulforhodamine B based ELISA. Type of assay: functional. The following applies: COLO 205, 48 h. An outline of the steps: as §1
Assay [10] deals with T1, Tubulin (Homo sapiens). The assay is described as follows: Inhibition of tubulin polymerization in human A549 cells assessed as disrupted microtubule organization at 5 uM after 48 hrs by immunohistochemistry. Type of assay: cell-based. Put shortly:
as §3

Assay [11] deals with KB. The assay is described as follows: Cytotoxicity against human KB cells after 48 hrs by sulforhodamine B based ELISA. The format is functional. Put shortly:
as §1

The subject of assay [12] is MCF7. The assay can be described thus: Cytotoxicity against human MCF7 cells after 48 hrs by sulforhodamine B based ELISA. Type of assay: functional. The following applies: MCF7, 48 h. Put shortly: as §1
For assay [13], the system named is A549. The assay can be described thus: Cell cycle arrest in human A549 cells assessed as accumulation at G1 phase at 1 uM after 48 hrs using propidium iodide staining by flow cytometry (reference value: 71.6%). The format is functional.
In assay [14] the test system is A549. The assay can be described thus: Cell cycle arrest in human A549 cells assessed as accumulation at G2/M phase at 1 uM after 48 hrs using propidium iodide staining by flow cytometry (reference value: 23.1%). Type of assay: functional.
For assay [15], the system named is A549. The assay can be described thus: Cell cycle arrest in human A549 cells assessed as accumulation at S phase at 1 uM after 48 hrs using propidium iodide staining by flow cytometry (reference value: 5.2%). The format is functional.
For assay [16], the system named is A549. The assay can be described thus: Induction of apoptosis in human A549 cells assessed as activation of caspase 3 at 1 uM after 48 hrs by fluorimetric assay relative to control. The format is functional. Put shortly:
as §2

In the case of `COc1cc(C2C3=C(COC3=O)Nc3ccc4ncsc4c32)cc(OC)c1OC` (stereo not drawn), the Activity came to 42.4% in assay [1], 4.4% in [4] and 53.1% in assay [7]. The GI50 was found to be 2300 nM in assay [2], 2400 nM in assay [6], 2500 nM in assay [9] and 2100 nM in assay [11]. Moreover, the “fold change (FC)” value in assay [3] was determined as 2. In addition, the inhibition result in assay [5] and in assay [10] was “Active” throughout. Also, the inhibition in assay [8] was found to be 49.4%.
Take `COc1ccc(C2C3=C(COC3=O)Nc3ccc4cn[nH]c4c32)cc1O` (stereo not drawn): the GI50 in assay [9] came to 2600 nM.
On to `COc1nc2c(c(OC)n1)C(c1ccc(F)c(OC)c1)C1=C(COC1=O)N2` (stereo not drawn), for which the values for the GI50 in assay [6] and in assay [11] were 2600 nM and 2200 nM, respectively.
In the case of `COc1ccc(C2C3=C(COC3=O)Nc3ccc4nn[nH]c4c32)c(F)c1` (stereo not drawn), the concentration for 50% growth inhibition (GI50) in assay [12] is under 100 nM.
Consider `COc1ccc(C2C3=C(COC3=O)Nc3ccc4cc[nH]c4c32)cc1[N+](=O)[O-]` (stereo not drawn), for which the GI50 in assay [9] was 2400 nM.
In turn, `COc1cc(C2C3=C(COC3=O)Nc3c2cc(OC)c(OC)c3OC)ccc1O` (stereo not drawn) showed a GI50 in [12] of 2900 nM.
For the molecule `COc1nc2c(c(OC)n1)C(c1cc(OC)c(OC)c(OC)c1)C1=C(COC1=O)N2` (stereo not drawn), the Activity came out at 38.9% in assay [1], 12.7% in assay [4] and 48.2% in assay [7]. The “fold change (FC)” value in assay [3] was 2. Further, the GI50 came to 2400 nM in assay [12], 2100 nM in [6], 160 nM in [9] and 170 nM in [11]. Also, the inhibition result in assay [5] and in assay [10] was “Active” in each case. This molecule registered an inhibition in [8] of 63.7%.
As for `COc1cc(C2C3=C(COC3=O)Nc3ccc4nn[nH]c4c32)cc(OC)c1OC` (stereo not drawn), halving of growth in assay [11] (GI50) required 2900 nM.
Consider `COc1cc(C2C3=C(COC3=O)Nc3ccc4cn[nH]c4c32)ccc1F` (stereo not drawn), for which the GI50 came to 2700 nM in [12] and 2300 nM in assay [6].
As to `COc1cc(C2C3=C(COC3=O)Nc3ccc4cc[nH]c4c32)ccc1F` (stereo not drawn), the GI50 in assay [2] came out at 2300 nM; in assay [12] it was 2100 nM; in assay [6], 2200 nM; in assay [11], 170 nM.
For the molecule `COc1ccc(C2C3=C(COC3=O)Nc3ccc4cc(C)[nH]c4c32)c(F)c1` (stereo not drawn), the GI50 is 2300 nM in assay [2], under 100 nM in [12], 2700 nM in [9] and 2200 nM in assay [11].
`COc1cc(C2C3=C(COC3=O)Nc3ccc4cc[nH]c4c32)ccc1O` (stereo not drawn): the GI50 turned out to be 2300 nM in assay [12] and 2500 nM in [9].
For the molecule `COc1cc([C@@H]2c3cc4c(cc3[C@H](O)[C@H]3COC(=O)[C@H]23)OCO4)cc(OC)c1OC` [PODOFILOX], the Activity was 31.4% in assay [13], 61.5% in assay [14] and 7.1% in [15]. Further, the inhibition result in assay [5] and in assay [10] was “Active” in each case. Besides, in assay [8], the inhibition was found to be 80.7%. For the same molecule, the “fold change (FC)” value in assay [16] stood at 4.
The molecule `COc1cc(C2C3=C(COC3=O)Nc3ccc4cc(C)[nH]c4c32)cc(OC)c1OC` (stereo not drawn) showed a GI50 in assay [11] of 2000 nM.
Regarding `COc1cc(C2C3=C(COC3=O)Nc3ccc4cc[nH]c4c32)cc(OC)c1OC` (stereo not drawn), the GI50 in assay [2] worked out at 2700 nM; in assay [6] it was 2400 nM; in assay [9] it was 2300 nM; in assay [11] it was 2000 nM.
`COc1cc(C2C3=C(COC3=O)Nc3ccc4cn[nH]c4c32)ccc1O` (stereo not drawn): the GI50 in assay [12] and in [9] was 2000 nM in each case.
As for `COc1cc([C@@H]2c3cc4c(cc3[C@@H](O[C@@H]3O[C@@H]5CO[C@@H](C)O[C@H]5[C@H](O)[C@H]3O)[C@H]3COC(=O)[C@H]23)OCO4)cc(OC)c1O` [ETOPOSIDE], the GI50 came to 1300 nM in [2]; 2100 nM in assay [12]; 3080 nM in assay [6]; 130 nM in assay [9]; 300 nM in assay [11].
For `COc1cc(C2C3=C(COC3=O)Nc3ccc4cc(C)[nH]c4c32)ccc1F` (stereo not drawn), the Activity was found to be 35.4% in assay [1], 8.8% in assay [4] and 55.6% in [7]. Also, the 50% growth inhibitory concentration (GI50) in assay [2] turned out to be 2400 nM; in assay [12] it was 2600 nM; in assay [6] it was 2100 nM. Further, the “fold change (FC)” value in assay [3] came to 2. Also, the inhibition result in [5] and in [10] was “Active” in each case. Further, in assay [8], the inhibition stood at 45.3%.
Turning to `COc1ccc(C2C3=C(COC3=O)Nc3onc(-c4ccc(Cl)cc4)c32)cc1O` (stereo not drawn), the GI50 in assay [11] came out at 2700 nM.
Molecule `COc1ccc(C2C3=C(COC3=O)Nc3ccc4nc(S)[nH]c4c32)cc1O` (stereo not drawn) yielded a GI50 in [12] of 2700 nM.
Molecule `COc1cc(C2C3=C(COC3=O)Nc3ccc4nc(C)sc4c32)ccc1[N+](=O)[O-]` (stereo not drawn) had a GI50 in [12] of 150 nM.
In the case of `COc1ccc(C2C3=C(COC3=O)Nc3ccc4cc[nH]c4c32)cc1O` (stereo not drawn), the GI50 worked out at 2700 nM in [2]; 2900 nM in [12]; 2300 nM in [6]; 190 nM in assay [9]; 2200 nM in [11].
For the molecule `COc1cccc2c1C(=O)c1c(O)c3c(c(O)c1C2=O)C[C@@](O)(C(=O)CO)C[C@@H]3O[C@H]1C[C@H](N)[C@H](O)[C@H](C)O1` [DOXORUBICIN HYDROCHLORIDE], the GI50 in assay [2] is under 100 nM; in assay [12] it was 130 nM; in assay [6], under 100 nM; in assay [9], under 100 nM; in assay [11], 130 nM.
